Biological target: T1, Galectin-8 (Homo sapiens, UniProt O00214)
T1 sequence (O00214 whole entry): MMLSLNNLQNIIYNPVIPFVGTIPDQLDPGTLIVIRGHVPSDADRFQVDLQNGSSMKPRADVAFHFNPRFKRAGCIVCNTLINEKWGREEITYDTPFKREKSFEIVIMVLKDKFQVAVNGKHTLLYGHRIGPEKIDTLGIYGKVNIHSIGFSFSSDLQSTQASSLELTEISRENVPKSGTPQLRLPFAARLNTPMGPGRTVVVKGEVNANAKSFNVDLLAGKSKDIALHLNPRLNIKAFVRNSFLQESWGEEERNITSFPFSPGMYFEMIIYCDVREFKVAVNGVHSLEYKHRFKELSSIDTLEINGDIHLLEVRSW
Assay: Binding affinity to N-terminal domain of human galectin-8 (8-154 residues) by ITC assay
Outline: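 Untagged galectin-8N (residues 8-154) was expressed in bacteria (IPTG induction 4 h, room temperature) and purified on lactosyl-Sepharose at 4 °C. Protein and ligand were in 20 mM Tris pH 7.5, 100 mM NaCl, 4 mM BME, 5% DMSO and degassed. Ligand (0.5 or 1 mM) was titrated into 100 µM protein over 20-25 × 2.5 µl injections, 150 s apart, at 298 K. Blank-corrected data were fitted to an independent-site model for Kd.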

**Q.** Which Kd does the source give for `OC[C@H]1O[C@@H](O[C@H]2[C@H](O)[C@@H](O)[C@H](O)O[C@@H]2CO)[C@H](O)[C@@H](O)[C@H]1O` [Lactose, anhydrous] here?
**A.** Its Kd is 37.9 µM.

Reference: BindingDB's records for PubMed 32809817 (Griffith University, 2020)
